Measured values taken from ChEMBL document CHEMBL1208682, “New quinoline derivatives: synthesis and investigation of antibacterial and antituberculosis properties” (2010).
≈ marks a conversion by molar mass, not a printed value.

What was measured:
Assay type in all cases: functional
Staphylococcus aureus = experiment: Antibacterial activity against Staphylococcus aureus ATCC 25923 after 3 to 4 days by serial plate dilution method; settings: for MIC: Staphylococcus aureus, ATCC 25923
Escherichia coli = experiment: Antibacterial activity against Escherichia coli ATCC 25922 after 3 to 4 days by serial plate dilution method; settings: for MIC: Escherichia coli, ATCC 25922
Pseudomonas aeruginosa = experiment: Antibacterial activity against Pseudomonas aeruginosa ATCC 27853 after 3 to 4 days by serial plate dilution method; settings: for MIC: Pseudomonas aeruginosa, ATCC 27853
Klebsiella pneumoniae = experiment: Antibacterial activity against recultured Klebsiella pneumoniae after 3 to 4 days by serial plate dilution method; settings: for MIC: Klebsiella pneumoniae
[1] = test system: Mycobacterium tuberculosis; experiment: Antituberculosis activity against Mycobacterium tuberculosis H37Rv ATCC 27294 after 7 days using resazurin dye by broth microdilution assay; settings: H37Rv ATCC 27294, 168 h
Outline: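 M. tuberculosis H37Rv grown in Middlebrook 7H9 with 10% OADC and 0.5% glycerol, adjusted to McFarland 1.0. Compounds were dissolved in DMF as stocks and tested at final levels of 1.56, 3.12, 6.25, 12.5, 25 and 50 in 96-well REMA. Controls were DMF-only, growth, rifampicin and isoniazid. After 7 days at 37 °C, 0.01% resazurin was added for 24 h and the colour change read.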

SMILES	diameter of the inhibition zone (DIZ) (Staphylococcus aureus) [mm]	MIC (Staphylococcus aureus) [µg/mL]	diameter of the inhibition zone (DIZ) (Escherichia coli) [mm]	MIC (Escherichia coli) [µg/mL]	diameter of the inhibition zone (DIZ) (Pseudomonas aeruginosa) [mm]	MIC (Pseudomonas aeruginosa) [µg/mL]	diameter of the inhibition zone (DIZ) (Klebsiella pneumoniae) [mm]	MIC (Klebsiella pneumoniae) [µg/mL]	MIC [1] [µM]
Oc1cc(F)ccc1/C=N/Nc1cc(C(F)(F)F)nc2c(C(F)(F)F)cccc12	13	12.5 (≈ 30 µM)	22	6.25 (≈ 15 µM)	12	12.5 (≈ 30 µM)	13	12.5 (≈ 30 µM)	> 50
O=C(O)c1cn(C2CC2)c2cc(N3CCNCC3)c(F)cc2c1=O [CIPROFLOXACIN]	26	–	28	–	31	–	24	3.12 (≈ 9.42 µM)	–
FC(F)(F)c1cc(N/N=C/c2cccs2)c2cccc(C(F)(F)F)c2n1	<10	50 (≈ 128 µM)	<10	50 (≈ 128 µM)	<10	50 (≈ 128 µM)	<10	50 (≈ 128 µM)	> 50
FC(F)(F)c1cc(N/N=C/c2cocc2Br)c2cccc(C(F)(F)F)c2n1	<10	50 (≈ 111 µM)	<10	50 (≈ 111 µM)	<10	50 (≈ 111 µM)	<10	50 (≈ 111 µM)	> 50
N#Cc1cccc(NC(=O)NNc2cc(C(F)(F)F)nc3c(C(F)(F)F)cccc23)c1	<10	50 (≈ 114 µM)	<10	50 (≈ 114 µM)	<10	50 (≈ 114 µM)	<10	50 (≈ 114 µM)	25 (≈ 11 µg/mL)
CCCCCNC(=O)NNc1cc(C(F)(F)F)nc2c(C(F)(F)F)cccc12	10	12.5 (≈ 30.6 µM)	10	12.5 (≈ 30.6 µM)	14	12.5 (≈ 30.6 µM)	<10	50 (≈ 122 µM)	25 (≈ 10.2 µg/mL)
CC1=NN(c2cc(C(F)(F)F)nc3c(C(F)(F)F)cccc23)C(=O)C1	24	6.25 (≈ 17.3 µM)	22	6.25 (≈ 17.3 µM)	25	6.25 (≈ 17.3 µM)	20	6.25 (≈ 17.3 µM)	–
Fc1ccccc1NC(=S)NNc1cc(C(F)(F)F)nc2c(C(F)(F)F)cccc12	<10	50 (≈ 112 µM)	<10	50 (≈ 112 µM)	<10	50 (≈ 112 µM)	<10	50 (≈ 112 µM)	> 50
O=C1CC(c2ccccc2)=NN1c1cc(C(F)(F)F)nc2c(C(F)(F)F)cccc12	18	6.25 (≈ 14.8 µM)	10	12.5 (≈ 29.5 µM)	12	12.5 (≈ 29.5 µM)	10	12.5 (≈ 29.5 µM)	–
O=C1CC(c2ccncc2)=NN1c1cc(C(F)(F)F)nc2c(C(F)(F)F)cccc12	20	6.25 (≈ 14.7 µM)	10	12.5 (≈ 29.5 µM)	12	12.5 (≈ 29.5 µM)	10	12.5 (≈ 29.5 µM)	–
O=C1CC(CCc2ccc3c(c2)OCO3)=NN1c1cc(C(F)(F)F)nc2c(C(F)(F)F)cccc12	22	6.25 (≈ 12.6 µM)	21	6.25 (≈ 12.6 µM)	24	6.25 (≈ 12.6 µM)	22	6.25 (≈ 12.6 µM)	–
